Here are results for one compound from ChEMBL document CHEMBL4480455, “Anti-inflammatory Property of Imperatorin on Alveolar Macrophages and Inflammatory Lung Injury” (J Nat Prod, 2019).

The target in data set [1] is T1, I-kappa-B kinase (Mus musculus) (UniProt Q60680+O88351+O88522). Nature of the data set: Inhibition of zymosan-induced IKK phosphorylation in mouse MHS cells by Western blot analysis. Format: cell-based. A digest of the protocol: (§1)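 MH-S cells pretreated, then stimulated with zymosan 10 μg/mL. Phospho-JAK1 (Y1022/1023), phospho-STAT3 (Y705) and phospho-IKKα/β detected by Western blot against total protein and tubulin. Zymosan time course 1–30 min for JAK1/STAT3 and 1–60 min for IKK. Normalized to control; mean ± SD, n≥3.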
For orientation: A western blot detects proteins with antibodies after separation by electrophoresis.

Data set [2] addresses Signal transducer and activator of transcription 3 (Mus musculus) (UniProt P42227). As to the kind of experiment: Inhibition of zymosan-induced STAT3 phosphorylation in mouse MHS cells assessed as phosphorylated STAT3 level at 1.5 ug/ml by Western blot analysis relative to tubulin (reference value: 2.1). Format: cell-based. A digest of the protocol: as §1
The target in data set [3] is Tyrosine-protein kinase JAK1 (Mus musculus) (UniProt P52332). As to the kind of experiment: Effect on JAK1 phosphorylation in mouse MHS cells assessed as phosphorylated JAK1 level at 15 ug/ml by Western blot analysis relative to tubulin (reference value: 1). The class given is cell-based.
The species entered for data set [4] is Mus musculus. Nature of the data set: Antiinflammatory activity in mouse MHS cells assessed as reduction in zymosan-induced nitrite production at 1.5 to 15 ug/ml preincubated for 30 mins followed by zymosan challenge and measured after 6 to 24 hrs by Griess assay. The class given is functional, cell-based. A digest of the protocol: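 MH-S cells pretreated for 30 min, then given zymosan 10 μg/mL for 24 h. Supernatant nitrite reacted with equal volumes of 0.1% NED and 1% sulfanilamide in 5% phosphoric acid, 10 min in the dark. Absorbance read at 520 nm. Mean ± SD, n≥3.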
A general note: The Griess reaction detects nitrite, a stable product of nitric oxide.

For data set [5], the target named is Signal transducer and activator of transcription 3 (Mus musculus) (UniProt P42227). As to the kind of experiment: Inhibition of zymosan-induced STAT3 phosphorylation in mouse MHS cells preincubated for 30 mins followed by zymosan challenge and measured after 6 to 24 hrs by Western blot analysis. Format: cell-based.
In data set [6] the target is Transcription factor p65 (Mus musculus) (UniProt Q04207). As to the kind of experiment: Inhibition of zymosan-induced NFkappaB p65 nuclear translocation in mouse MHS cells at 15 ug/ml by DAPI staining based immunofluorescence microscopic analysis. Format: cell-based. The gist of the method: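 MH-S cells on coverslips pretreated, then given zymosan 10 μg/mL for 3 h. Fixed in 4% paraformaldehyde, permeabilized with 1% Triton X-100, blocked with 4% skim milk. Anti-p65 at 4 °C overnight, FITC secondary 1 h, DAPI nuclear counterstain. Fluorescence microscopy; at least three experiments.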

In data set [7] the target is T1, I-kappa-B kinase (Mus musculus). Nature of the data set: Inhibition of zymosan-induced IKK phosphorylation in mouse MHS cells assessed as phosphorylated IKK level at 15 ug/ml by Western blot analysis relative to tubulin (reference value: 1.8). The class given is cell-based. A digest of the protocol: as §1
For data set [8], the species on record is Mus musculus. As to the kind of experiment: Antiinflammatory activity in mouse MHS cells assessed as reduction in zymosan-induced PGE2 production at 1.5 to 15 ug/ml preincubated for 30 mins followed by zymosan challenge and measured after 6 to 24 hrs by ELISA. Format: functional, cell-based. A digest of the protocol: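 MH-S cells pretreated for 30 min, then given zymosan 10 μg/mL for 24 h. Supernatant PGE2 measured by competitive ELISA: acetylcholinesterase tracer plus monoclonal antibody, 4 °C for 18 h, Ellman's reagent development, absorbance at 405 nm. Mean ± SD, n≥3.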
(In general: An ELISA detects its analyte on a solid surface through an enzyme-linked reagent.)

A short description of data set [9]: Antiinflammatory activity in mouse MHS cells assessed as reduction in zymosan-induced iNOS protein expression at 15 ug/ml preincubated for 30 mins followed by zymosan challenge and measured after 6 to 24 hrs by Western blotting analysis relative to control (reference value: 2.93 +/- 0.84). Format: functional.
The species named for data set [10] is Mus musculus. Nature of the data set: Antiinflammatory activity in mouse MHS cells assessed as reduction in zymosan-induced COX2 mRNA expression preincubated for 30 mins followed by zymosan challenge and measured after 6 to 24 hrs by TRIzol reagent based qRT-PCR analysis. Format: functional, cell-based. A digest of the protocol: (§2)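 MH-S alveolar macrophages grown in RPMI 1640 with 10% FBS at 37 °C and 5% CO2. Cells pretreated for 30 min, then given zymosan 10 μg/mL for 6 h. mRNA measured by SYBR Green real-time PCR (95 °C 10 min; 42 cycles of 95 °C 10 s, 60 °C 60 s) with actin as reference. Normalized to control; mean ± SD, n≥3.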

The nature of data set [11]: Antiinflammatory activity in mouse MHS cells assessed as reduction in zymosan-induced COX2 protein expression at 15 ug/ml preincubated for 30 mins followed by zymosan challenge and measured after 6 to 24 hrs by Western blotting analysis relative to control (reference value: 2.2 +/- 1.8). Format: functional.
Data set [12] can be described thus: Antiinflammatory activity in mouse MHS cells assessed as reduction in zymosan-induced iNOS protein expression at 1.5 ug/ml preincubated for 30 mins followed by zymosan challenge and measured after 6 to 24 hrs by Western blotting analysis relative to control (reference value: 2.93 +/- 0.84). Format: functional.
The target of data set [13] is Tyrosine-protein kinase JAK1 (Mus musculus) (UniProt P52332). As to the kind of experiment: Inhibition of zymosan-induced JAK1 phosphorylation in mouse MHS cells preincubated for 30 mins followed by zymosan challenge and measured after 6 to 24 hrs by Western blot analysis. The class given is cell-based.
The subject of data set [14] is Mus musculus. As to the kind of experiment: Antiinflammatory activity in zymosan induced C57BL/6 mouse model of lung injury assessed as reduction in total protein level in BALF at 4 mg/kg, ip pretreated for 3 days followed by zymosan challenge and measured after 24 hrs. Format: functional, organism-based. The gist of the method:
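Male C57BL/6 mice, 25–30 g. Dosed i.p. daily for 3 days, then zymosan 4 mg/kg in 40 μL saline given by intratracheal instillation. After 24 h, BALF collected with five 0.2 mL PBS washes and centrifuged. Supernatant assayed for PGE2 and total protein. Cells counted by hemocytometer, and ≥300 cells on stained smears scored for differential counts. Left lung weighed, dried at 48 °C for 48 h, reweighed for wet/dry ratio.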

The nature of data set [15]: Cytotoxicity against zymosan-induced mouse MHS cells assessed as effect on cell viability at 1.5 to 15 ug/ml preincubated for 30 mins followed by zymosan challenge and measured after 6 to 24 hrs by sulforhodamine B assay. The class given is cell-based. A digest of the protocol: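 MH-S cells exposed to test agent and zymosan (10 μg/mL). Viability by sulforhodamine B: fixed in 10% trichloroacetic acid, stained 30 min with 0.4% (w/v) SRB, dissolved in 10 mM Tris, read at OD 515 nm. Mean ± SD, n≥3.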

Data set [16] deals with Mus musculus. As to the kind of experiment: Antiinflammatory activity in zymosan induced C57BL/6 mouse model of lung injury assessed as reduction in thinkened basement membrane at 4 mg/kg, ip pretreated for 3 days followed by zymosan challenge and measured after 24 hrs by H and E staining based microscopic analysis. The class given is functional, organism-based. A digest of the protocol:
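Male C57BL/6 mice dosed i.p. for 3 days, then given zymosan (4 mg/kg, i.t.) or saline. Lungs harvested 24 h later. Right lung fixed in 10% formalin, embedded in paraffin, cut into 5 μm sections, stained with H&E or Masson's trichrome and examined by microscopy. Collagen also measured by hydroxyproline assay on lung lysates. Mean ± SD, n≥4.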

Data set [17] can be described thus: Effect on iNOS protein expression in mouse MHS cells at 15 ug/ml after 30 mins by Western blotting analysis relative to tubulin (reference value: 1). The class given is ADME, cell-based. The conditions noted are these: 0.5 h.
The species entered for data set [18] is Mus musculus. As to the kind of experiment: Antiinflammatory activity in mouse MHS cells assessed as reduction in zymosan-induced iNOS mRNA expression preincubated for 30 mins followed by zymosan challenge and measured after 6 to 24 hrs by TRIzol reagent based qRT-PCR analysis. The class given is functional, cell-based. A digest of the protocol: as §2
In data set [19] the target is T1, I-kappa-B kinase (Mus musculus). Nature of the data set: Inhibition of zymosan-induced IKK phosphorylation in mouse MHS cells assessed as phosphorylated IKK level at 1.5 ug/ml by Western blot analysis relative to tubulin (reference value: 1.8). Format: cell-based. A digest of the protocol: as §1
A short description of data set [20]: Effect on nitrite level in mouse MHS cells at 1.5 to 15 ug/ml after 30 mins by Griess assay. The class given is ADME, cell-based. To be noted: 0.5 h.
The nature of data set [21]: Cytotoxicity against mouse MHS cells assessed as effect on cell viability at 1.5 to 15 ug/ml measured after 30 mins by sulforhodamine B assay. The conditions noted are these: 0.5 h. Format: cell-based.
Data set [22] is filed under the species Mus musculus. As to the kind of experiment: Antiinflammatory activity in mouse MHS cells assessed as reduction in zymosan-induced TNFalpha protein expression at 1.5 to 15 ug/ml preincubated for 30 mins followed by zymosan challenge and measured after 6 to 24 hrs. The class given is functional, cell-based. The gist of the method:
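MH-S cells pretreated for 30 min, then given zymosan 10 μg/mL for 24 h. IL-6 and TNFα protein in culture supernatant assessed by cytokine array. Values normalized to control; mean ± SD, n≥3.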

The source made the active and inactive calls. The rule behind the calls is not given here.

Signal transducer and activator of transcription 3 (Mus musculus), sequence (P42227 whole entry): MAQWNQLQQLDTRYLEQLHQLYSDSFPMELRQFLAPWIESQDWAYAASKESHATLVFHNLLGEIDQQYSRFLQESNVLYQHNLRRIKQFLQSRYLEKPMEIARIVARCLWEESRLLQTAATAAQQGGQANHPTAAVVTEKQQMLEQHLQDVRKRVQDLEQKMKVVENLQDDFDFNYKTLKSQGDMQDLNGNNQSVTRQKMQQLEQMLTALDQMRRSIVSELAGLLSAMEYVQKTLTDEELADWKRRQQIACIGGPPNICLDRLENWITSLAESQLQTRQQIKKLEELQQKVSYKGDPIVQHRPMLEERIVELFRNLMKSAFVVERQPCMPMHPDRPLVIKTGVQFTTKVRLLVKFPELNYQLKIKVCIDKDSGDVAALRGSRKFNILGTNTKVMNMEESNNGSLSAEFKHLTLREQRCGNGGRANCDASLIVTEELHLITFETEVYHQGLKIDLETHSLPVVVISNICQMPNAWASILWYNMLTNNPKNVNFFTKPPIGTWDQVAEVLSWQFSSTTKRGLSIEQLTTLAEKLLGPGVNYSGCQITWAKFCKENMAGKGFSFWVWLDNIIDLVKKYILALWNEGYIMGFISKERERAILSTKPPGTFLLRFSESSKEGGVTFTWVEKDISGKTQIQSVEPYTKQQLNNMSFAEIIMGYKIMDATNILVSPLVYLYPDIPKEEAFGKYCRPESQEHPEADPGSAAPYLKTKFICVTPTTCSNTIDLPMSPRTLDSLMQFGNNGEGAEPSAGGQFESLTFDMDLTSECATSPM
Tyrosine-protein kinase JAK1 (Mus musculus), sequence (P52332 whole entry): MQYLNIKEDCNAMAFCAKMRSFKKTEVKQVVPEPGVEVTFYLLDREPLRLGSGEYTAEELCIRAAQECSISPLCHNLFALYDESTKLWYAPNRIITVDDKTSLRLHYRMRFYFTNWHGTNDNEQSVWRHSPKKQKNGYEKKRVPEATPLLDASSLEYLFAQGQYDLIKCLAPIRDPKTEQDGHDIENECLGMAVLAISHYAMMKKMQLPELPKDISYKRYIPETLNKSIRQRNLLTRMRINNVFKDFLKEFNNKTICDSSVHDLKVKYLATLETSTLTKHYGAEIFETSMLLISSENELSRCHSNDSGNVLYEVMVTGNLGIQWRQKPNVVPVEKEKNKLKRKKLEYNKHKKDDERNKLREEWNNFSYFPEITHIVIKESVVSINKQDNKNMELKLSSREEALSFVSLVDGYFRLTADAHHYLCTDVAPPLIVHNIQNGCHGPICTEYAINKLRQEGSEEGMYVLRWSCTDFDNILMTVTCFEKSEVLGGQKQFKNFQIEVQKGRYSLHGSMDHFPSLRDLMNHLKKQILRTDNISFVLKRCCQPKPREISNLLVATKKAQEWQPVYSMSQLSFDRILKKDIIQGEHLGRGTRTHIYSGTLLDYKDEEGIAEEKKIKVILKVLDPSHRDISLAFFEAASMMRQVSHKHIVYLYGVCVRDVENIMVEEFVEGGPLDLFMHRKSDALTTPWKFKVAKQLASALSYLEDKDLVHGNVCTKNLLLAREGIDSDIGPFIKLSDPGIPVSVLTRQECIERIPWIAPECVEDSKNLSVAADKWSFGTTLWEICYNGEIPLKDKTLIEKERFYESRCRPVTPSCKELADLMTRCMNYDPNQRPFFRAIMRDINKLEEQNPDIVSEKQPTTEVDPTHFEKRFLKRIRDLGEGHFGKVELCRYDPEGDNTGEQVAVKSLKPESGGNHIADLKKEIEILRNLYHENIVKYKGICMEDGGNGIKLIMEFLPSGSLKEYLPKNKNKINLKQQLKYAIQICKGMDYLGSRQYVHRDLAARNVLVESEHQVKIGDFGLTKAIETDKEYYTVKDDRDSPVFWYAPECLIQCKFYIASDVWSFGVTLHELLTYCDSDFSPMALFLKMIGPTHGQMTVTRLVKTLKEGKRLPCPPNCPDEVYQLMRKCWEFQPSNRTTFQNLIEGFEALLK
Transcription factor p65 (Mus musculus), sequence (Q04207 whole entry): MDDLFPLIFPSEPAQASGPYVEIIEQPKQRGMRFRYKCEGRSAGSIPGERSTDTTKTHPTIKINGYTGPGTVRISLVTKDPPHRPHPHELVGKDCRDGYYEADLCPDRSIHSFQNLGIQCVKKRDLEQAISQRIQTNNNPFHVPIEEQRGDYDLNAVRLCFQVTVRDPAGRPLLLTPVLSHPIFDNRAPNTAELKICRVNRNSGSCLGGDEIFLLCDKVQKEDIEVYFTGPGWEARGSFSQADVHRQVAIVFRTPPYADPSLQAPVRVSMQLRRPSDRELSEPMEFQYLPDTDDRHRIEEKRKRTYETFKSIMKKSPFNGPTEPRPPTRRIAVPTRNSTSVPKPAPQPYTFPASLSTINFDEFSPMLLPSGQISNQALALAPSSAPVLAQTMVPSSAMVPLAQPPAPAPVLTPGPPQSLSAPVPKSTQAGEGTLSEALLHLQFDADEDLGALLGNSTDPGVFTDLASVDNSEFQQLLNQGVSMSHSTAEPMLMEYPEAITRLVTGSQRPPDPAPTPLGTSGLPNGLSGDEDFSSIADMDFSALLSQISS

On to `CC(C)=CCOc1c2occc2cc2ccc(=O)oc12` [PENTOSALEN], for which the inhibition result in data set [1], in data set [5] and in [13] was “Dose-dependent effect” in each case. Moreover, the fold change (FC) in [2] was 1.8; in data set [3], 1.2; in data set [7], 1; in data set [9], 1.5; in data set [11] it was 1.8; in data set [12] it was 2.5. The “fold change (FC)” value stood at 0.9 in [17] and 1.2 in data set [19]. Besides, the result in the data set listed under Mus musculus [4], in the data set filed under Mus musculus [8], in the data set on Mus musculus [14], in the data set with Mus musculus [16] and in the data set filed under Mus musculus [22] was Active. Moreover, the inhibition result in data set [6] is “Active”. The Activity result in the data set filed under Mus musculus [10] was “Dose-dependent effect”; in data set [15] it was “Non-Toxic”; in the data set filed under Mus musculus [18], “Dose-dependent effect”; in data set [20] it was “Non-Toxic”; in data set [21], “Non-Toxic”.
